Laboratory results reported in ChEMBL document CHEMBL4152376, “Optimization of 8-Hydroxyquinolines as Inhibitors of Catechol O-Methyltransferase” (J Med Chem, 2018).
One block for each compound: values may come before it.

Key:
[1] = Unbound drug level in brain of Sprague-Dawley rat at 15 mg/kg, ip after 4 hrs by ES-UPLC analysis; format: ADME, organism-based; settings: in vivo, BLD = below limit of detection
[2] = Drug level in CSF of Sprague-Dawley rat at 15 mg/kg, ip after 4 hrs by ES-UPLC analysis; format: ADME, organism-based, Cerebrospinal fluid; settings: in vivo, BLD = below limit of detection
[3] = Unbound plasma concentration in Sprague-Dawley rat 15 mg/kg, ip after 4 hrs by ES-UPLC analysis; format: ADME, organism-based; settings: in vivo
[4] = Fraction unbound in mouse plasma by equilibrium dialysis; format: ADME, cell-free
Procedure, shortened: (§1)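 Percent free drug in mouse or rat plasma, measured by equilibrium dialysis.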

[5] = Clearance in rat hepatocytes assessed as per million cells; format: ADME, cell-based, Hepatocyte; settings: read-out: CLH
[6] = target: T1, Catechol O-methyltransferase (Homo sapiens, UniProt P21964); assay: Inhibition of c-terminal hexa-His tagged human S-COMT expressed in HEK293-6E cell membrane homogenate using 7,8-dihydroxy-4-methylcoumarin as substrate after 1 hr in presence of SAM by MTase glo methyltransferase assay
T1 sequence (P21964 whole entry): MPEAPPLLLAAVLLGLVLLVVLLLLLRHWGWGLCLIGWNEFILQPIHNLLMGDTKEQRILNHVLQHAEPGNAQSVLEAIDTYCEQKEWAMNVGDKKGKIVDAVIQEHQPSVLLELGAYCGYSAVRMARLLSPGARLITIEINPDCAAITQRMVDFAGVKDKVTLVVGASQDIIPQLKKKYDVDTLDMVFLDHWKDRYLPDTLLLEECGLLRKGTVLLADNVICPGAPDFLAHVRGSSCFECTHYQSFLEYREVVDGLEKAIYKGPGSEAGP
Procedure, shortened: (§2)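 His6-tagged S-COMT (human or rat), expressed in 293-6E cells and purified by Ni-NTA and size exclusion, 1 ng per well. 20 µM SAM and 10 µM 7,8-dihydroxy-4-methylcoumarin in pH 6.9 Tris/MgCl2/DTT buffer, 1.5% DMSO. 1 h at 37 °C, then MTase-Glo luminescence read against a SAH standard curve. […] 4-parameter IC50; triplicate wells, three runs.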

[7] = Plasma concentration C57BL/6J mouse at 10 mg/kg, ip measured at 1 hr post dose; format: ADME, organism-based
Procedure, shortened: (§3)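 Male C57BL/6J mice (8 weeks), single ip injection of 10 mg/kg suspended in 0.1% Tween80/0.1% antifoam/1% methylcellulose at 10 mL/kg. Two mice per timepoint; at 1 h, plasma separated at 4 °C and brain homogenized in 4 volumes PBS pH 7.4. Total brain and plasma levels measured.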

[8] = Drug uptake in brain of C57BL/6J mouse at 10 mg/kg, ip measured at 1 hr post dose; format: ADME, organism-based; settings: C57BL/6J, brain, read-out: Drug uptake; procedure, shortened: as §3
[9] = Fraction unbound in rat brain by equilibrium dialysis; format: ADME, tissue-based
Procedure, shortened: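 Percent free drug in rat brain tissue, measured by equilibrium dialysis.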

[10] = target: T1, Catechol O-methyltransferase; assay: Inhibition of c-terminal hexa-His tagged human MB-COMT expressed in HEK293 cell membrane homogenate using norepinephrine as substrate after 1 hr in presence of SAM by MTase glo methyltransferase assay
Procedure, shortened: (§4)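 Membrane homogenate of HEK293 cells expressing C-terminal His6 MB-COMT (human about 7 ng, rat about 4 ng per well, protein by Bradford […]). 20 µM SAM and 7 µM norepinephrine in 50 mM Tris, 5–10 mM MgCl2, 2.5 mM DTT, pH 6.9, final DMSO 1.5%. 1 h at 37 °C, then MTase-Glo luminescence. […] 4-parameter IC50 fit; triplicate points, three experiments.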

[11] = Unbound plasma concentration in Sprague-Dawley rat 10 mg/kg, po after 4 hrs by ES-UPLC analysis; format: ADME, organism-based; settings: in vivo
Procedure, shortened: (§5)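 Sprague Dawley rats given 10 mg/kg po; CSF, plasma and brain collected at 4 h. Drug measured in CSF; free plasma and brain levels computed from total levels using plasma protein and brain tissue binding fractions. Free CSF derived from CSF binding by equilibrium dialysis with pooled rat CSF. Ratios taken from these values.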

[12] = target: ATP-binding cassette sub-family C member 2 (Homo sapiens, UniProt Q92887); assay: Inhibition of MRP2 (unknown origin)
[13] = Substrate activity at P-glycoprotein (unknown origin); format: ADME; settings: human
[14] = target: T2, Broad substrate specificity ATP-binding cassette transporter ABCG2 (Homo sapiens, UniProt Q9UNQ0); assay: Inhibition of BCRP (unknown origin); format: ADME
T2 sequence (Q9UNQ0 whole entry): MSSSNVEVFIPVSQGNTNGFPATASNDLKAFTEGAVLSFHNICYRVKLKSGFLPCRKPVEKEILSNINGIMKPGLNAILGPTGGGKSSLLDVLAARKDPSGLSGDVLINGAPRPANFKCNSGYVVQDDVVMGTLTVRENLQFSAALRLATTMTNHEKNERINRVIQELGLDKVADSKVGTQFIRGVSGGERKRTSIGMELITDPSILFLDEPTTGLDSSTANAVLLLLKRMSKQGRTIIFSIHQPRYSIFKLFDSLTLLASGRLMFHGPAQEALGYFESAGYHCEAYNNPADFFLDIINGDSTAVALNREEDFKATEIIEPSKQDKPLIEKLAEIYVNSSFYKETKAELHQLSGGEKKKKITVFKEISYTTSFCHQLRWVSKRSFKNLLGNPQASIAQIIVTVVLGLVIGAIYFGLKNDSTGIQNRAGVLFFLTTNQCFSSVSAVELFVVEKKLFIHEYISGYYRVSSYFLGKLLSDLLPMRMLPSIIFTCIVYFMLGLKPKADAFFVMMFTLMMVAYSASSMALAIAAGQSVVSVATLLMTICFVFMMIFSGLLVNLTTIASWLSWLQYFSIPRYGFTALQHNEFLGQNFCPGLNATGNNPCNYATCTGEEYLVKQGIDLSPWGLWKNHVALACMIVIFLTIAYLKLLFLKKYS

[15] = Efflux ratio of permeability in MDCK cells; format: ADME, cell-based, Canis lupus familiaris; settings: dog
Procedure, shortened: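 Efflux ratio taken as […] transport across P-glycoprotein-expressing MDCK cells.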

[16] = system: Rattus norvegicus; assay: In vivo inhibition of COMT in Sprague-Dawley rat assessed as DOPAC levels in CSF at 10 mg/kg, po measured at 4 hrs post dose by LC-MS analysis relative to control; format: functional
Procedure, shortened: (§6)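 Male Sprague Dawley rats (176–200 g on arrival) dosed orally at 10 mg/kg in Tween80/antifoam/methylcellulose suspension, 10 mL/kg, vehicle group as control (n=5–10). At 4 h under isoflurane, CSF drawn from cisterna magna. HVA and DOPAC quantified by LC-MS against standards in 0.01 M perchloric acid/aCSF with d5 internal standards. Reported as % of vehicle.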

[17] = Fraction unbound in rat plasma by equilibrium dialysis; format: ADME, cell-free; procedure, shortened: as §1
[18] = Protein binding in CSF of Sprague-Dawley rat at 2 uM by equilibrium dialysis; format: ADME, tissue-based, Cerebrospinal fluid; settings: read-out: PB (converted)
Procedure, shortened: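 Binding in pooled rat CSF measured by equilibrium dialysis at 2 µM test concentration.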

[19] = target: T3, Catechol O-methyltransferase (Rattus norvegicus, UniProt P22734); assay: Inhibition of c-terminal hexa-His tagged rat MB-COMT expressed in HEK293 cell membrane homogenate using norepinephrine as substrate after 1 hr in presence of SAM by MTase glo methyltransferase assay; procedure, shortened: as §4
T3 sequence (P22734 whole entry): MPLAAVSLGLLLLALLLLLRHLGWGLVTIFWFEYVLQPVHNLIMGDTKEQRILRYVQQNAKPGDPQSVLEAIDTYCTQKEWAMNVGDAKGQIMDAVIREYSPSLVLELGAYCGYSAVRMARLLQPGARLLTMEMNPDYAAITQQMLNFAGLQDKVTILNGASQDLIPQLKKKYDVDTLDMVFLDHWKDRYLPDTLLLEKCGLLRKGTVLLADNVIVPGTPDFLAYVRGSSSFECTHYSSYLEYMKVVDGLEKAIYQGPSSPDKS

[20] = Drug level in CSF of Sprague-Dawley rat at 10 mg/kg, po after 4 hrs by ES-UPLC analysis; format: ADME, organism-based, Cerebrospinal fluid; settings: read-out: Drug uptake; procedure, shortened: as §5
[21] = Inhibition of P-glycoprotein (unknown origin); settings: human
[22] = system: Rattus norvegicus; assay: Volume of distribution at steady state in rat at 1 mg/kg, iv or 3/10 mg/kg, po; format: ADME, organism-based; settings: in vivo
Procedure, shortened: (§7)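 Rat pharmacokinetics after a 1 mpk iv dose (n=3) and a 3 or 10 mpk oral dose (n=3).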

[23] = system: Rattus norvegicus; assay: In vivo inhibition of COMT in Sprague-Dawley rat assessed as HVA levels in CSF at 10 mg/kg, po measured at 4 hrs post dose by LC-MS analysis relative to control; format: functional; design: scale not given: the % may be the effect or the level left; procedure, shortened: as §6
[24] = Half life in rat at 1 mg/kg, iv or 3/10 mg/kg, po; format: ADME, organism-based; settings: in vivo; procedure, shortened: as §7
[25] = system: Rattus norvegicus; assay: Oral bioavailability in rat at 3/10 mg/kg; format: ADME, organism-based; settings: in vivo; procedure, shortened: as §7
[26] = Ratio of drug level in CSF of Sprague-Dawley rat to unbound plasma concentration in Sprague-Dawley rat at 10 mg/kg, po after 4 hrs by ES-UPLC analysis; format: ADME, organism-based; settings: in vivo; procedure, shortened: as §5
[27] = Unbound drug level in brain of Sprague-Dawley rat at 10 mg/kg, po after 4 hrs by ES-UPLC analysis; format: ADME, organism-based; settings: in vivo; procedure, shortened: as §5
[28] = Ratio of unbound drug level in CSF of Sprague-Dawley rat to unbound plasma concentration in Sprague-Dawley rat at 10 mg/kg, po after 4 hrs by ES-UPLC analysis; format: ADME, organism-based; settings: CSF and plasma; procedure, shortened: as §5
[29] = Ratio of drug level in CSF of Sprague-Dawley rat to unbound brain concentration in Sprague-Dawley rat at 10 mg/kg, po after 4 hrs by ES-UPLC analysis; format: ADME, organism-based; settings: in vivo; procedure, shortened: as §5
[30] = target: T3, Catechol O-methyltransferase; assay: Inhibition of c-terminal hexa-His tagged rat S-COMT expressed in HEK293-6E cell membrane homogenate using 7,8-dihydroxy-4-methylcoumarin as substrate after 1 hr in presence of SAM by MTase glo methyltransferase assay; procedure, shortened: as §2

Sequence of ATP-binding cassette sub-family C member 2 (Q92887 whole entry): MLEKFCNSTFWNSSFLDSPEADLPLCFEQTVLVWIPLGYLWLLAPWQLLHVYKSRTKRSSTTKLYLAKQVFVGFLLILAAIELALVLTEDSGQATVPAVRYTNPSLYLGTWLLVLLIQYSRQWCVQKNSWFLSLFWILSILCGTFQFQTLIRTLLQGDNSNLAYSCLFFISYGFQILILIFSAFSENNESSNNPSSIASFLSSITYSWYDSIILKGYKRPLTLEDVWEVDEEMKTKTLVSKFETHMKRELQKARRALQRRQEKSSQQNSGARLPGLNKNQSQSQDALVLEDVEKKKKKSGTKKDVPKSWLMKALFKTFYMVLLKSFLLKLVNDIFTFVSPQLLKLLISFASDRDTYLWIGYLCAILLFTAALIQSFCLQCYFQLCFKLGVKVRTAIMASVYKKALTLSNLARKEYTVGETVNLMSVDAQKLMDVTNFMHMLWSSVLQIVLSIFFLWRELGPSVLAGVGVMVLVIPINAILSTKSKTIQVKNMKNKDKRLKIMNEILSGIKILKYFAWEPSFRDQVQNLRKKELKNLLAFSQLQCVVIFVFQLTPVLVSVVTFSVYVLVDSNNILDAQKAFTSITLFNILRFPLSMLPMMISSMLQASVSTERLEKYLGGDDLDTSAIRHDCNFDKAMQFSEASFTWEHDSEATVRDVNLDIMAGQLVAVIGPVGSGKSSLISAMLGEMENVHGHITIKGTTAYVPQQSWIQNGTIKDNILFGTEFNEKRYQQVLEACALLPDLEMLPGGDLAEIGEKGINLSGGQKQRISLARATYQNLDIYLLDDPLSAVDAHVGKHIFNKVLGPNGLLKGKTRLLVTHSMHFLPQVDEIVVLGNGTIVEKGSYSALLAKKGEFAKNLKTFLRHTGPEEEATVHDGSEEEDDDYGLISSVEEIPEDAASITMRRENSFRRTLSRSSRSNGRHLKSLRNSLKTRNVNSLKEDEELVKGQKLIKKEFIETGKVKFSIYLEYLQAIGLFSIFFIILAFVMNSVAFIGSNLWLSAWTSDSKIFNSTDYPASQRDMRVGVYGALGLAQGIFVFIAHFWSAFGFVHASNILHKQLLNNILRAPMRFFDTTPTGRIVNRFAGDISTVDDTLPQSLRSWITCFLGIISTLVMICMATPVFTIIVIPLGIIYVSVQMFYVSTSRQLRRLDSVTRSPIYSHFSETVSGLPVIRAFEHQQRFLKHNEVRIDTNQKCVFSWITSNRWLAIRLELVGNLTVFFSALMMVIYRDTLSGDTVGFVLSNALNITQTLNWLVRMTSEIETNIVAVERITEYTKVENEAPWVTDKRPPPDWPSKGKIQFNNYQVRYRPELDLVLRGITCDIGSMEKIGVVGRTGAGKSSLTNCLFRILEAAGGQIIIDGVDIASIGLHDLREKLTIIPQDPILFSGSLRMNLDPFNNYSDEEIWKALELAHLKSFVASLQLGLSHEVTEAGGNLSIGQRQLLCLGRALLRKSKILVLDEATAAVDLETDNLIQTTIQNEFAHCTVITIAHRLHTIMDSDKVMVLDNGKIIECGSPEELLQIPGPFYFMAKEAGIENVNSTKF

Drug uptake(free) [1]: Bld | Drug uptake [2]: Bld | Cp(f) [3]: 35 nM
Compound: Cc1ccc(C(=O)c2cc(O)c(O)c([N+](=O)[O-])c2)cc1 [TOLCAPONE]

Fu [4]: 0.5 | hepatocyte CLint [5]: 228 µL/min/1e6 cells | IC50 [6]: 2000 nM | concentration at 1 h [7]: 235 ng/mL | concentration at 1 h [8]: 109 ng/g | fraction unbound [9]: 0.5 | IC50 [10]: 2 nM
Compound: O=S(=O)(c1ccc(O)c2ncccc12)N1CCCC1Cc1ccccc1 (stereo not given)

Cp(f) [11]: 23 nM | inhibition (INH) [12]: Not Active | Activity [13]: Not Active | inhibition (INH) [14]: Not Active | efflux ratio [15]: 1.2 | Fu [17]: 0.6 | fraction unbound at 2 µM [18]: 0.49 | IC50 [19]: < 1 nM | concentration at 4 h [20]: 157 nM | inhibition (INH) [21]: Not Active | Vdss [22]: 2.2 L/kg | hepatocyte CLint [5]: 21 µL/min/1e6 cells | half-life [24]: 2.8 h | F [25]: 73% | Ratio [26]: 6.8 | Drug uptake(free) [27]: 35 nM | Kp uu at 4 h [28]: 3.3 | IC50 [6]: 1580 nM | Ratio [29]: 4.4 | concentration at 1 h [7]: 1820 ng/mL | concentration at 1 h [8]: 110 ng/g | IC50 [10]: 3.98 nM | IC50 [30]: 3980 nM
Compound: O=S(=O)(c1cc(F)c(O)c2ncccc12)N1CCCC1
CSF DOPAC level (% of vehicle) [16]: 140% | Activity [23]: 72%
